# Reference: ChEMBL document CHEMBL5058577, “EUbOPEN Chemogenomics Library 2 (Multiplex)” (2022)
# Tested on: U2OS
# Assay: Multiplex assay against U2OS
# Type: toxicity, cell-based
# Conditions: human
# Summary of the method: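 Live cells were stained at seeding with Hoechst33342, BioTracker Green Microtubule Cytoskeleton Dye, MitoTracker Red and Annexin V Alexa Fluor 680. Following compound addition, they were imaged on a CQ1 microscope at 37°C and 5% CO2 and gated by CellPathfinder machine learning into Hoechst high-intensity objects or normal cells, with normal cells split into healthy, pyknosed or fragmented nuclei and pyknosed cells into mitotic or apoptotic. Tubulin, mitochondrial-mass and membrane-permeability phenotypes are per cents of healthy-nucleus cells.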
# [1] = 12 h, 1 µM, compound concentration 1 uM, replicate 1
# [2] = 12 h, 1 µM, compound concentration 1 uM, replicate 2
# [3] = 12 h, 10 µM, compound concentration 10 uM, replicate 1
# [4] = 12 h, 10 µM, compound concentration 10 uM, replicate 2
# [5] = 24 h, 1 µM, compound concentration 1 uM, replicate 1
# [6] = 24 h, 1 µM, compound concentration 1 uM, replicate 2
# [7] = 24 h, 10 µM, compound concentration 10 uM, replicate 1
# [8] = 24 h, 10 µM, compound concentration 10 uM, replicate 2
# [9] = 48 h, 1 µM, compound concentration 1 uM, replicate 1
# [10] = 48 h, 1 µM, compound concentration 1 uM, replicate 2
# [11] = 48 h, 10 µM, compound concentration 10 uM, replicate 1
# [12] = 48 h, 10 µM, compound concentration 10 uM, replicate 2
smiles,measurement,setting,value
Cc1nn(C)c2nc(NNC(=O)Nc3cc(Cl)nc(Cl)c3)cc(C(C)C)c12,Population Apoptotic (%),[1],76%
same,Population Fragmented Nuclei (%),[1],23%
same,Population Healthy Nuclei (%),[1],66%
same,Population Hoechst High Intensity Objects (%),[1],1%
same,Population Membrane Permeable-Phenotype (%),[1],5%
same,Population Mitochondria Different-Phenotype (%),[1],3%
same,Population Mitotic Cells (%),[1],24%
same,Population Normal (%),[1],98%
same,Population Pyknosed Nuclei (%),[1],9%
same,Population Tubulin-Different-Phenotype (%),[1],2%
same,Total Cell Count,[1],268
same,Population Apoptotic (%),[2],72%
same,Population Fragmented Nuclei (%),[2],14%
same,Population Healthy Nuclei (%),[2],76%
same,Population Hoechst High Intensity Objects (%),[2],2%
same,Population Membrane Permeable-Phenotype (%),[2],10%
same,Population Mitochondria Different-Phenotype (%),[2],7%
same,Population Mitotic Cells (%),[2],27%
same,Population Normal (%),[2],97%
same,Population Pyknosed Nuclei (%),[2],8%
same,Population Tubulin-Different-Phenotype (%),[2],7%
same,Total Cell Count,[2],131
same,Population Apoptotic (%),[3],77%
same,Population Fragmented Nuclei (%),[3],21%
same,Population Healthy Nuclei (%),[3],56%
same,Population Hoechst High Intensity Objects (%),[3],7%
same,Population Membrane Permeable-Phenotype (%),[3],75%
same,Population Mitochondria Different-Phenotype (%),[3],46%
same,Population Mitotic Cells (%),[3],22%
same,Population Normal (%),[3],92%
same,Population Pyknosed Nuclei (%),[3],21%
same,Population Tubulin-Different-Phenotype (%),[3],80%
same,Total Cell Count,[3],222
same,Population Apoptotic (%),[4],47%
same,Population Fragmented Nuclei (%),[4],15%
same,Population Healthy Nuclei (%),[4],63%
same,Population Hoechst High Intensity Objects (%),[4],4%
same,Population Membrane Permeable-Phenotype (%),[4],57%
same,Population Mitochondria Different-Phenotype (%),[4],63%
same,Population Mitotic Cells (%),[4],52%
same,Population Normal (%),[4],95%
same,Population Tubulin-Different-Phenotype (%),[4],77%
same,Total Cell Count,[4],104
same,Population Apoptotic (%),[5],80%
same,Population Fragmented Nuclei (%),[5],20%
same,Population Healthy Nuclei (%),[5],71%
same,Population Hoechst High Intensity Objects (%),[5],0%
same,Population Membrane Permeable-Phenotype (%),[5],4%
same,Population Mitochondria Different-Phenotype (%),[5],2%
same,Population Mitotic Cells (%),[5],19%
same,Population Normal (%),[5],99%
same,Population Pyknosed Nuclei (%),[5],8%
same,Population Tubulin-Different-Phenotype (%),[5],1%
same,Total Cell Count,[5],328
same,Population Apoptotic (%),[6],93%
same,Population Fragmented Nuclei (%),[6],17%
same,Population Healthy Nuclei (%),[6],73%
same,Population Hoechst High Intensity Objects (%),[6],2%
same,Population Membrane Permeable-Phenotype (%),[6],9%
same,Population Mitochondria Different-Phenotype (%),[6],4%
same,Population Mitotic Cells (%),[6],6%
same,Population Normal (%),[6],97%
same,Population Pyknosed Nuclei (%),[6],9%
same,Population Tubulin-Different-Phenotype (%),[6],4%
same,Total Cell Count,[6],168
same,Population Apoptotic (%),[7],78%
same,Population Fragmented Nuclei (%),[7],19%
same,Population Healthy Nuclei (%),[7],49%
same,Population Hoechst High Intensity Objects (%),[7],5%
same,Population Membrane Permeable-Phenotype (%),[7],69%
same,Population Mitochondria Different-Phenotype (%),[7],58%
same,Population Mitotic Cells (%),[7],21%
same,Population Normal (%),[7],94%
same,Population Pyknosed Nuclei (%),[7],31%
same,Population Tubulin-Different-Phenotype (%),[7],77%
same,Total Cell Count,[7],218
same,Population Apoptotic (%),[8],69%
same,Population Fragmented Nuclei (%),[8],16%
same,Population Healthy Nuclei (%),[8],61%
same,Population Hoechst High Intensity Objects (%),[8],2%
same,Population Membrane Permeable-Phenotype (%),[8],42%
same,Population Mitochondria Different-Phenotype (%),[8],51%
same,Population Mitotic Cells (%),[8],30%
same,Population Normal (%),[8],97%
same,Population Pyknosed Nuclei (%),[8],21%
same,Population Tubulin-Different-Phenotype (%),[8],57%
same,Total Cell Count,[8],110
same,Population Apoptotic (%),[9],88%
same,Population Fragmented Nuclei (%),[9],17%
same,Population Healthy Nuclei (%),[9],75%
same,Population Hoechst High Intensity Objects (%),[9],2%
same,Population Membrane Permeable-Phenotype (%),[9],4%
same,Population Mitochondria Different-Phenotype (%),[9],3%
same,Population Mitotic Cells (%),[9],11%
same,Population Normal (%),[9],97%
same,Population Pyknosed Nuclei (%),[9],7%
same,Population Tubulin-Different-Phenotype (%),[9],2%
same,Total Cell Count,[9],504
same,Population Apoptotic (%),[10],86%
same,Population Fragmented Nuclei (%),[10],21%
same,Population Healthy Nuclei (%),[10],65%
same,Population Hoechst High Intensity Objects (%),[10],1%
same,Population Membrane Permeable-Phenotype (%),[10],8%
same,Population Mitochondria Different-Phenotype (%),[10],4%
same,Population Mitotic Cells (%),[10],13%
same,Population Normal (%),[10],98%
same,Population Pyknosed Nuclei (%),[10],12%
same,Population Tubulin-Different-Phenotype (%),[10],5%
same,Total Cell Count,[10],247
same,Population Apoptotic (%),[11],83%
same,Population Fragmented Nuclei (%),[11],24%
same,Population Healthy Nuclei (%),[11],43%
same,Population Hoechst High Intensity Objects (%),[11],9%
same,Population Membrane Permeable-Phenotype (%),[11],51%
same,Population Mitochondria Different-Phenotype (%),[11],46%
same,Population Mitotic Cells (%),[11],16%
same,Population Normal (%),[11],90%
same,Population Pyknosed Nuclei (%),[11],32%
same,Population Tubulin-Different-Phenotype (%),[11],49%
same,Total Cell Count,[11],244
same,Population Apoptotic (%),[12],80%
same,Population Healthy Nuclei (%),[12],48%
same,Population Hoechst High Intensity Objects (%),[12],6%
same,Population Mitochondria Different-Phenotype (%),[12],63%
same,Population Mitotic Cells (%),[12],20%
same,Population Normal (%),[12],93%
same,Population Pyknosed Nuclei (%),[12],27%
same,Population Tubulin-Different-Phenotype (%),[12],57%
same,Total Cell Count,[12],115
